# From PMC4373334 (Journal of Cellular and Molecular Medicine, 2010)
# Key:
# [1] = system: Zucker obese (fa/fa) rats; assay: Zucker obese rat: kidney protein carbonyl content; assay type: in vivo; conditions: for Kidney PCOs: end of the experiment; for reduction of kidney PCOs versus ZK: kidney homogenates
# Outline: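 Kidneys taken at week 30 from Zucker fa/fa rats (six per group) given test compound in drinking water at 30 mg/kg/24 h. Homogenate 25% w/v in 0.15 M KCl, pH 7.4, with protease inhibitors, centrifuged at 12,000 ×g for 10 min. Total protein carbonyls read at 366 nm (ε 22,000/M/cm), expressed as nmoles/mg protein.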
# [2] = Stability in rat kidney S 9000 fraction; assay type: in vitro ADME
# Outline: (§1)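 Matrices were human serum (healthy donors, 25–30 yr), human liver S9000 fraction or rat kidney S9000 fraction (0.25 g/ml), pre-warmed 10 min at 37°C. Test compound added from a 1 mM solution in 10 mM PBS, pH 7.4; PBS-only controls run alongside. Sampled at 0–120 min, with 24 h added for serum. Internal standard added, then perchloric acid deproteinization (15 min, 4°C), centrifugation and LC-MS/MS.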
# [3] = system: Zucker obese (fa/fa) rats; assay: Zucker obese rat, 24-week treatment: body weight and food intake; assay type: in vivo; conditions: 30 weeks of age, 30 mg/kg/day for 24 weeks
# Outline: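 Male Zucker fa/fa rats bought at 5 weeks, with lean Fa/Fa littermates as reference. Housed singly at 22 ± 1°C on a 12 h light/dark cycle, standard chow, 1 week acclimation. Randomized to three groups of 12. Test compound given in drinking water, concentration adjusted weekly to 30 mg/kg/24 h, from week 6 to week 30.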
# [4] = Pharmacokinetic profile in the rat after oral administration; assay type: in vivo, Sprague-Dawley rats; conditions: for Cmax: pre-dose concentration subtracted
# Outline: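 Single oral dose of 100 mg/kg given to three male Sprague-Dawley rats per test compound. Plasma sampled pre-dose and at 0.25, 0.5, 1, 2, 4, 6 and 24 h, stored at –80°C, and assayed by LC-MS/MS. Pre-dose (endogenous) level subtracted. Non-compartmental analysis: Cmax and tmax read from raw data; AUC0–tlast by linear trapezoidal rule.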
# [5] = system: Zucker obese (fa/fa) rats; assay: Zucker obese rat: urinary oxidative/carbonyl stress indices; assay type: in vivo; conditions: end of the experiment; for AGEs: urine fluorescence; for CAR-HNE level / 8-epi-PGF2α level: urine; for CAR-HNE level: LC-ESI-MS/MS
# Outline: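 24 h urine from treated Zucker fa/fa rats (drinking water, 30 mg/kg/24 h, weeks 6–30). 8-epi-PGF2α and TXB2 measured by enzyme immunoassay. Low-molecular-weight AGEs read by fluorescence (ex 370/em 440 nm), expressed per mg urinary creatinine. CAR-HNE Michael adduct quantified by LC-ESI-MS/MS.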
# [6] = Zucker obese rat: carnosine levels in plasma, urine and renal tissue; assay type: in vivo; conditions: for Carnosine level, Urine: no compound given during 24 hr in metabolic cage
# [7] = system: Zucker obese (fa/fa) rats; assay: Zucker obese rat: tail tendon collagen solubility and Ehrlich adducts; assay type: in vivo; conditions: for reduction of Ehrlich positive material versus ZK: not significant; for Collagen solubility: acetic acid; for Collagen solubility / Ehrlich adducts: end of the experiment
# Outline: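 Tail tendons from treated Zucker fa/fa rats (drinking water, 30 mg/kg/24 h, weeks 6–30) cleaned and washed in ice-cold 75 mM phosphate buffer, pH 7.00, then lyophilized. Solubility determined on 10 mg samples; hydroxyproline measured after acid hydrolysis, collagen taken as 14% hydroxyproline. Ehrlich adducts and fluorescence (ex 365/em 416 nm) measured on 50 mg pepsin-digested collagen, blank-corrected, per mg collagen.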
# [8] = Stability in human liver S 9.000 fraction; assay type: in vitro ADME; conditions: within 15 min, then unchanged until 120 min
# Outline: as §1
# Stability in rat serum = assay type: in vitro ADME
# [9] = system: Zucker obese (fa/fa) rats; assay: Zucker obese rat: systolic blood pressure by tail-cuff plethysmography; assay type: in vivo; conditions: end of the experiment (30 weeks)
# Outline: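 Zucker fa/fa rats dosed in drinking water (30 mg/kg/24 h, weeks 6–30). Systolic pressure taken monthly by tail-cuff plethysmography in conscious, unanaesthetized rats pre-warmed 30 min at 37°C and restrained in a plastic chamber. Heart rate taken from the arterial pulse wave.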
# [10] = system: Zucker obese (fa/fa) rats; assay: Zucker obese rat: renal function; assay type: in vivo; conditions: for restraint of proteinuria/albuminuria/creatininuria: 24 hr urinary excretion, end of treatment; for change in creatinine clearance (GFR) versus ZK / change in plasma creatinine concentration versus ZK / restraint of the increase in urinary albumin-to-creatinine ratio: end of 24-week treatment
# [11] = cited from earlier work
# [12] = system: Zucker obese (fa/fa) rats; assay: Zucker obese rat: renal morphology and morphometry; assay type: in vivo; conditions: for mean glomerular diameter / glomerular and interstitial changes (glomerulosclerosis, tubulointerstitial damage) versus ZK: 30 weeks; for mean glomerular diameter: ZK 1.098 ± 0.05; for glomerular and interstitial changes (glomerulosclerosis, tubulointerstitial damage) versus ZK: light microscopy
# [13] = system: Zucker obese (fa/fa) rats; assay: Zucker obese rat: kidney cholesterol and triglycerides content; assay type: in vivo; conditions: end of 24-week treatment, S 9.000 kidney fraction
# Outline: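 Zucker fa/fa rats dosed via drinking water at 30 mg/kg/24 h from week 6 to week 30; six rats per group used for tissue. Kidney frozen in liquid nitrogen. Total cholesterol and triglycerides measured with commercial kits in S9000 kidney fraction (0.25 g/ml), expressed as μg/mg protein.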
# [14] = ACR quenching ability in homogeneous solution; conditions: 60 min; for percentage amount of ACR quenched: ACR 50 μM, quencher 500 μM (1:10); for ACR disappeared: ACR 200 μM, 1:10 molar excess
# [15] = system: Zucker obese (fa/fa) rats; assay: Zucker obese rat, 24-week treatment: plasma parameters; assay type: in vivo; conditions: for change in plasma cholesterol versus ZK / change in plasma triglycerides versus ZK: after 24 weeks, 30 mg/kg/day; for insulin resistance (HOMA-IR) versus ZK / reduction of hyperinsulinaemia (plasma insulin) versus ZK / effect on plasma glucose levels: end of 24-week treatment; for effect on plasma glucose levels: fasting
# Outline: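 Male Zucker fa/fa rats (lean littermates as reference), 12 per group, received test compound in drinking water at 30 mg/kg/24 h from week 6 to week 30. Plasma spun 15 min at 4°C and stored at –80°C. Cholesterol, triglycerides, glucose and insulin measured by enzymatic-colorimetric kits. HOMA-IR calculated from fasting glucose and insulin.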
# [16] = human beings receiving 450 mg, 15 min up to 300 min; cited from earlier work
# Stability = assay type: in vitro ADME, human; conditions: for stability to enzymatic hydrolysis in human serum: 37°C, followed over 24 hrs
# Outline: as §1
# [17] = HNE quenching ability in homogeneous solution; conditions: HNE 200 μM; for HNE quenched: 1:10 molar excess, 24 hrs of incubation; for residual amount of HNE: quencher 2 mM (1:10), phosphate buffer pH 7.4, 37°C, 60 min
# [18] = male, Sprague-Dawley, rat, plasma, po, 100 mg/kg
structure (smiles),measurement,setting,value
"NCCC(=O)N[C@@H](Cc1cnc[nH]1)C(=O)O [L-CAR, β-alanyl-L-histidine]",Kidney PCOs,[1],8.83 ± 1.91 nmol/mg prot
same,reduction of kidney PCOs versus ZK,[1],23.4%
same,hydrolysis in rat kidney,[2]; during the sample processing time,about 93%
same,body weight difference versus LN,[3],+35.8%
same,body weight difference versus ZK,[3],–12%
same,half-life,[4]; [18],0.24 ± 0.02 h
same,tmax,[4]; [18],1 h
same,systemic exposure up to infinite time AUC(0–∞),"[4]; oral 100 mg/kg, rat plasma",118.45 ± 9.24 µM·h
same,time until plasma concentration returned to baseline,"[4]; oral 100 mg/kg, rat plasma",2 h
same,Cmax,"[4]; oral 100 mg/kg, rat plasma",147.7 ± 6.50 µM
same,effect on urinary TXB2 excretion rates,[5],did not affect
same,increase in urinary CAR-HNE levels compared to ZK,[5],1.7 fold
same,AGEs,[5],337.2 ± 28.7 ^* FU/mg creatinine/day
same,CAR-HNE level,[5],0.749 ± 0.37 nmol/day
same,8-epi-PGF2α level,[5],37.6 ± 4.3 ng/day
same,concentration at 24 weeks,"[6]; Zucker obese, rat, plasma, oral, 30 mg/kg/day",0.473 ± 0.13 µM
same,"Carnosine level, Kidney",[6]; end of the experiment,14.67 ± 2.09 nmol/g wet tissue
same,increase in kidney CAR content compared to ZK,[6]; end of the experiment,1.6 fold
same,"Carnosine level, Urine",[6]; end of the experiment,32.62 ± 1.25 nmol/day
same,reduction of Ehrlich positive material versus ZK,[7],~9.1%
same,increase of collagen solubility compared to ZK,[7]; tail tendon collagen,66.4%
same,Collagen solubility,[7]; tail tendon collagen,65.4 ± 2.58 ^* %
same,Ehrlich adducts,[7]; tail tendon collagen,0.868 ± 0.39 µmol/mg
same,hydrolysis in human liver,[8],~30%
same,stability in rat serum,Stability in rat serum,no significant reduction within at least 6 hrs
same,SBP,[9],145 ± 3 mmHg
same,reduction of SBP versus ZK,[9],11.5%
same,restraint of proteinuria/albuminuria/creatininuria,[10],approximately 50%
same,change in creatinine clearance (GFR) versus ZK,[10],+28.3%
same,change in plasma creatinine concentration versus ZK,[10],–31.7%
same,restraint of the increase in urinary albumin-to-creatinine ratio,[10],65–70%
same,time to hydrolysis in human serum,[11],≤ 5 min
same,mean glomerular diameter,[12],1.023 ± 0.02
same,"glomerular and interstitial changes (glomerulosclerosis, tubulointerstitial damage) versus ZK",[12],not significantly modified
same,total cholesterol content in kidney,[13],6.31 ± 0.5115 μg/mg protein
same,triglycerides content in kidney,[13],12.01 ± 0.9528 μg/mg protein
same,percentage amount of ACR quenched,[14],63.8 ± 3.5%
same,ACR disappeared,[14],~100%
same,change in plasma cholesterol versus ZK,[15],–40%
same,change in plasma triglycerides versus ZK,[15],–35%
same,insulin resistance (HOMA-IR) versus ZK,[15],significantly improved
same,reduction of hyperinsulinaemia (plasma insulin) versus ZK,[15],28.08%
same,effect on plasma glucose levels,[15],did not significantly affect
same,CAR in serum after oral supplementation,[16],No CAR was detected in serum specimens
same,stability to enzymatic hydrolysis in human serum,Stability,rapidly disappeared in human serum at the first time-point (60 min.)
same,time to disappearance in human serum,Stability; in vitro studies in the authors' laboratories,≤ 5 min
same,HNE quenched,[17],~100%
same,residual amount of HNE,[17],46.2 ± 2.73%
"NCCC(=O)N[C@H](Cc1c[nH]cn1)C(=O)O [D-CAR, β-alanyl-D-histidine]",Kidney PCOs,[1],6.61 ± 1.52 ^* nmol/mg prot
same,reduction of kidney PCOs versus ZK,[1],42.61%
same,remaining in rat kidney,[2]; 120 min of incubation,91%
same,body weight difference versus LN,[3],+40%
same,body weight difference versus ZK,[3],–9%
same,half-life,"[4]; oral 100 mg/kg, rat plasma",3.36 h
same,systemic exposure up to infinite time AUC(0–∞),"[4]; oral 100 mg/kg, rat plasma",318.62 ± 24.75 µM·h
same,time until plasma concentration returned to baseline,"[4]; oral 100 mg/kg, rat plasma",24 h
same,Cmax,"[4]; oral 100 mg/kg, rat plasma",52.86 ± 2.86 µM
same,tmax,"[4]; oral 100 mg/kg, rat plasma, 100 mg/kg",2 h
same,effect on urinary TXB2 excretion rates,[5],did not affect
same,increase in urinary CAR-HNE levels compared to ZK,[5],2.2 fold
same,AGEs,[5],324.4 ± 21.8 ^* ^* FU/mg creatinine/day
same,CAR-HNE level,[5],0.982 ± 0.33 nmol/day
same,8-epi-PGF2α level,[5],42.1 ± 3.9 ng/day
same,"Carnosine level, Kidney",[6]; end of the experiment,127.7 ± 17.00 ^* ^*/°°° nmol/g wet tissue
same,increase in kidney CAR content compared to ZK,[6]; end of the experiment,14.4 fold
same,increase of plasma carnosine concentration,[6]; end of the experiment,> 10 fold
same,"Carnosine level, Plasma","[6]; end of the experiment, 30 mg/kg/day for 24 weeks",5.37 ± 3.04 nmol/mL
same,"Carnosine level, Urine",[6]; end of the experiment,"10,069 ± 1844 ^* ^*/°°° nmol/day"
same,reduction of Ehrlich positive material versus ZK,[7],~21.7%
same,Collagen solubility,[7]; tail tendon collagen,71.4 ± 3.14 ^* ^* %
same,Ehrlich adducts,[7]; tail tendon collagen,0.747 ± 0.384 µmol/mg
same,hydrolysis in human liver,[8],~30%
same,SBP,[9],137 ± 4 mmHg
same,reduction of SBP versus ZK,[9],15.7%
same,restraint of proteinuria/albuminuria/creatininuria,[10],approximately 50%
same,change in creatinine clearance (GFR) versus ZK,[10],+25.1%
same,change in plasma creatinine concentration versus ZK,[10],–36%
same,restraint of the increase in urinary albumin-to-creatinine ratio,[10],65–70%
same,mean glomerular diameter,[12],1.042 ± 0.005
same,GBM thickness,"[12]; electron microscopy, four animals per group",3.75 ± 0.8 nm
same,"glomerular and interstitial changes (glomerulosclerosis, tubulointerstitial damage) versus ZK",[12],not significantly modified
same,total cholesterol content in kidney,[13],6.668 ± 0.5087 μg/mg protein
same,triglycerides content in kidney,[13],10.66 ± 0.3616 μg/mg protein
same,percentage amount of ACR quenched,[14],65.0 ± 3.3%
same,ACR disappeared,[14],~100%
same,change in plasma cholesterol versus ZK,[15],–45%
same,change in plasma triglycerides versus ZK,[15],–43%
same,insulin resistance (HOMA-IR) versus ZK,[15],significantly improved
same,reduction of hyperinsulinaemia (plasma insulin) versus ZK,[15],33.03%
same,effect on plasma glucose levels,[15],did not significantly affect
same,stability to enzymatic hydrolysis in human serum,Stability,remained unchanged until 6 hrs incubation
same,decrease in human serum,Stability; after 24 hrs of incubation,6%
same,HNE quenched,[17],~100%
same,residual amount of HNE,[17],46.9 ± 2.3%
